Measured values published in ChEMBL document CHEMBL4602710 (ACS Med Chem Lett, 2020).
≈ marks a conversion by molar mass, not a printed value. Calls of active or inactive are those of the source. No cut-off for these calls is given here.

Key:
[1] = AUC in human at 45 mg, po administered as single dose; assay type: ADME, organism-based; conditions: in vivo
Summary of the method: (§1)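 Healthy human volunteers given a single oral 45 mg dose, either without pretreatment or after pretreatment with 20 mg omeprazole; plasma AUC compared.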

[2] = Fraction unbound in human plasma; assay type: ADME, cell-free
[3] = Volume of distribution at steady state in dog at 1 mg/kg, iv or 5 mg/kg, po; assay type: ADME, organism-based, Canis lupus familiaris; conditions: in vivo, read-out: Vdss
[4] = Half life in dog at 1 mg/kg, iv or 5 mg/kg, po; assay type: ADME, organism-based, Canis lupus familiaris; conditions: in vivo
[5] = Fraction unbound in rat plasma; assay type: ADME, cell-free
[6] = Fraction unbound in monkey plasma; assay type: ADME, cell-free, Macaca mulatta; conditions: rhesus monkey
[7] = Half life at steady state in human at 2 to 50 mg administered once daily; assay type: ADME; conditions: in vivo, read-out: t1/2ss
[8] = Solubility of compound at pH 2; assay type: physicochemical; conditions: buffer
[9] = Oral bioavailability in dog at 5 mg/kg; assay type: ADME, organism-based, Canis lupus familiaris; conditions: in vivo
[10] = Oral bioavailability in rat at 5 mg/kg; assay type: ADME, organism-based; conditions: in vivo
Mus musculus [11] = test: Protective activity in NZBWF1/J mouse SLE model assessed as increase in animal survival rate at 0.25%, po administered daily for 12 weeks measured at week 40; assay type: functional, organism-based
Summary of the method: (§2)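 Spontaneous lupus model in NZB/W F1 mice, treated for 12 weeks. Proteinuria score followed from weeks 28–40; survival assessed at week 40.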

[12] = Oral bioavailability in monkey at 5 mg/kg; assay type: ADME, organism-based, Macaca mulatta; conditions: rhesus monkey, in vivo
[13] = Toxicity in human assessed as clinical abnormalities at 15 to 50 mg administered as multiple doses; conditions: in vivo
Summary of the method: (§3)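 Healthy human volunteers received single doses of 2–50 mg or multiple doses of 15–50 mg; adverse events and laboratory abnormalities recorded.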

[14] = AUC in dog pretreated with pentagastrin; assay type: ADME, Canis lupus familiaris; conditions: in vivo
[15] = molecular target: Tyrosine-protein kinase JAK2 (Homo sapiens, UniProt O60674); test: Inhibition of wild-type human partial length JAK2 JH1 catalytic domain (A829 to G1132 residues) expressed in mammalian expression system by Kinomescan method
[16] = Clearance in dog at 1 mg/kg, iv or 5 mg/kg, po; assay type: ADME, organism-based, Canis lupus familiaris; conditions: in vivo
[17] = Clearance in human liver microsomes; assay type: ADME, Microsome
[18] = Toxicity in human assessed as clinical abnormalities at 2 to 50 mg administered as single dose; conditions: in vivo; summary of the method: as §3
[19] = Distribution coefficient, logD of compound; assay type: physicochemical; conditions: octanol/water
[20] = AUC in human at 45 mg, po administered as single dose pretreated with omeprazole; assay type: ADME, organism-based; conditions: in vivo; summary of the method: as §1
[21] = Clearance in monkey at 1 mg/kg, iv or 5 mg/kg, po; assay type: ADME, organism-based, Macaca mulatta; conditions: rhesus monkey, in vivo
[22] = Toxicity in human assessed as adverse events at 2 to 50 mg administered as single dose; conditions: in vivo; summary of the method: as §3
[23] = Apparent clearance in human hepatocytes; assay type: ADME, cell-based, Hepatocyte
[24] = Half life in monkey at 1 mg/kg, iv or 5 mg/kg, po; assay type: ADME, organism-based, Macaca mulatta; conditions: rhesus monkey, in vivo
[25] = Fraction unbound in dog plasma; assay type: ADME, cell-free, Canis lupus familiaris
Hepatocyte [26] = test: Apparent clearance in monkey hepatocytes; assay type: ADME, cell-based, Macaca mulatta; conditions: rhesus monkey
Mus musculus [27] = test: Protective activity in NZBWF1/J mouse SLE model assessed as reduction in proteinuria at 0.25%, po administered daily for 12 weeks measured weekly from week 28-40; assay type: functional, organism-based; summary of the method: as §2
[28] = Apparent clearance in rat hepatocytes; assay type: ADME, cell-based, Hepatocyte
[29] = Half life in rat at 1 mg/kg, iv or 5 mg/kg, po; assay type: ADME, organism-based; conditions: in vivo
[30] = Clearance in rat at 1 mg/kg, iv or 5 mg/kg, po; assay type: ADME, organism-based; conditions: in vivo
[31] = Solubility of compound at pH 7.4; assay type: physicochemical; conditions: buffer
[32] = Volume of distribution at steady state in rat at 1 mg/kg, iv or 5 mg/kg, po; assay type: ADME, organism-based; conditions: in vivo, read-out: Vdss
[33] = AUC in dog pretreated with famotidine; assay type: ADME, Canis lupus familiaris; conditions: in vivo
Hepatocyte [34] = test: Apparent clearance in dog hepatocytes; assay type: ADME, cell-based, Canis lupus familiaris
[35] = Volume of distribution at steady state in monkey at 1 mg/kg, iv or 5 mg/kg, po; assay type: ADME, organism-based, Macaca mulatta; conditions: rhesus monkey, in vivo, read-out: Vdss
[36] = Toxicity in human assessed as adverse events at 15 to 50 mg administered as multiple doses; conditions: in vivo; summary of the method: as §3

Tyrosine-protein kinase JAK2, sequence (O60674 whole entry, the tested form may be a part): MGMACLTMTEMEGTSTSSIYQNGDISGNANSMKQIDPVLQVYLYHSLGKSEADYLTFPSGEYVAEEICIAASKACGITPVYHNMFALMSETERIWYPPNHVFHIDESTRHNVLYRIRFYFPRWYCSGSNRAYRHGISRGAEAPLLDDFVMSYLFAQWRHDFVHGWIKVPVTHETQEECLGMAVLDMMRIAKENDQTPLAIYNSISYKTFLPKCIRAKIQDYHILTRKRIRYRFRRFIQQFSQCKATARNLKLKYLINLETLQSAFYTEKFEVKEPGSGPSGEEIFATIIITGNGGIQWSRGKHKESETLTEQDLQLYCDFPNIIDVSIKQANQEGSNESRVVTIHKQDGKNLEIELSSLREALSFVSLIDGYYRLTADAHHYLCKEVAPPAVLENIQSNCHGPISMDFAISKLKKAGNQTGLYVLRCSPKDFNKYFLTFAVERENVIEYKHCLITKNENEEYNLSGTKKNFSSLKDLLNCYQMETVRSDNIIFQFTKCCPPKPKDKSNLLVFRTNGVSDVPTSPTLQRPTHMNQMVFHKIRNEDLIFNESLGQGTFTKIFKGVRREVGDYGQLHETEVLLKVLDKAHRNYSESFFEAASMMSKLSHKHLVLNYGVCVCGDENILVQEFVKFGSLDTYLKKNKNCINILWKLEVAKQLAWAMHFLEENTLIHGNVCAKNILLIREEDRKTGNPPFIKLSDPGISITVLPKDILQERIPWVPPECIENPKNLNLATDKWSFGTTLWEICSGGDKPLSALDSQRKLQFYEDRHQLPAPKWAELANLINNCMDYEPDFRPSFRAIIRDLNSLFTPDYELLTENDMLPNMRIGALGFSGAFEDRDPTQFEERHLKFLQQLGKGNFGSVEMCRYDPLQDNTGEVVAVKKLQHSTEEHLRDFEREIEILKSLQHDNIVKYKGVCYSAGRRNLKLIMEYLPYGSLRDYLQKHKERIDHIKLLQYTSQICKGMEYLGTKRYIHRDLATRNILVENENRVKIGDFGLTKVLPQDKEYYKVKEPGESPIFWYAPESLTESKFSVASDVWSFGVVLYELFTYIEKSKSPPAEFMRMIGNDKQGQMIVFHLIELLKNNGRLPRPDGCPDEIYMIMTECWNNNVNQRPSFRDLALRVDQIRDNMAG

AUC [1]: 6.19 µM·h | fraction unbound [2]: 0.204 | Vd [3]: 1.6 L/kg | half-life [4]: 5.3 h | fraction unbound [5]: 0.118 | fraction unbound [6]: 0.322 | half-life [7]: 21.3 to 24.6 h | solubility [8]: > 100 µM | bioavailability [9]: 100% | bioavailability [10]: 60% | bioavailability [12]: 100% | AUC [14]: 8.8 µM·h | IC50 [15]: 120 nM | clearance [16]: 5.5 mL/min/kg | CLhep predicted [17]: < 1.83 mL/min/kg | logD [19]: 1.3 | AUC [20]: 6.46 µM·h | clearance [21]: 9.67 mL/min/kg | CLH(app) [23]: 0.83 mL/min/kg | half-life [24]: 2.3 h | fraction unbound [25]: 0.385 | CLH(app) (Hepatocyte [26]): 4.67 mL/min/kg | CLH(app) [28]: 23.3 mL/min/kg | half-life [29]: 3.7 h | clearance [30]: 29.5 mL/min/kg | solubility [31]: 99 µM (≈ 43.9 µg/mL) | Vd [32]: 2.5 L/kg | AUC [33]: 10.2 µM·h | CLH(app) (Hepatocyte [34]): 4.67 mL/min/kg | Vd [35]: 1.3 L/kg
Structure (SMILES): Nc1cncc(-c2cn3ccnc3c(Nc3ccc(N4CCN(C5COC5)CC4)cc3)n2)n1 [LANRAPLENIB]
Activity (Mus musculus [11]): Active | Activity [13]: Non-Toxic | Activity [18]: Non-Toxic | Activity [22]: Non-Toxic | Activity (Mus musculus [27]): Active | Activity [36]: Non-Toxic
